Laboratory results taken from ChEMBL document CHEMBL3600340, “Design and synthesis of new barbituric- and thiobarbituric acid derivatives as potent urease inhibitors: Structure activity relationship and molecular modeling studies” (Bioorg Med Chem, 2015).
pIC50: −log10 of the molar value.

What follows are molecules tested against Urease (Canavalia ensiformis, UniProt P07374) (assay: Inhibition of jack bean Urease assessed as ammonia production after 15 mins by indophenol method).
Summary of the method: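 Jack bean urease preincubated with test compound (0.5 mM, concentration as printed) in buffer containing 100 mM urea at 30 °C for 15 min, pH 6.8. Ammonia quantified by indophenol method (phenol/nitroprusside plus alkaline hypochlorite). Absorbance read at 630 nm after 50 min.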

Urease, sequence (P07374 whole entry): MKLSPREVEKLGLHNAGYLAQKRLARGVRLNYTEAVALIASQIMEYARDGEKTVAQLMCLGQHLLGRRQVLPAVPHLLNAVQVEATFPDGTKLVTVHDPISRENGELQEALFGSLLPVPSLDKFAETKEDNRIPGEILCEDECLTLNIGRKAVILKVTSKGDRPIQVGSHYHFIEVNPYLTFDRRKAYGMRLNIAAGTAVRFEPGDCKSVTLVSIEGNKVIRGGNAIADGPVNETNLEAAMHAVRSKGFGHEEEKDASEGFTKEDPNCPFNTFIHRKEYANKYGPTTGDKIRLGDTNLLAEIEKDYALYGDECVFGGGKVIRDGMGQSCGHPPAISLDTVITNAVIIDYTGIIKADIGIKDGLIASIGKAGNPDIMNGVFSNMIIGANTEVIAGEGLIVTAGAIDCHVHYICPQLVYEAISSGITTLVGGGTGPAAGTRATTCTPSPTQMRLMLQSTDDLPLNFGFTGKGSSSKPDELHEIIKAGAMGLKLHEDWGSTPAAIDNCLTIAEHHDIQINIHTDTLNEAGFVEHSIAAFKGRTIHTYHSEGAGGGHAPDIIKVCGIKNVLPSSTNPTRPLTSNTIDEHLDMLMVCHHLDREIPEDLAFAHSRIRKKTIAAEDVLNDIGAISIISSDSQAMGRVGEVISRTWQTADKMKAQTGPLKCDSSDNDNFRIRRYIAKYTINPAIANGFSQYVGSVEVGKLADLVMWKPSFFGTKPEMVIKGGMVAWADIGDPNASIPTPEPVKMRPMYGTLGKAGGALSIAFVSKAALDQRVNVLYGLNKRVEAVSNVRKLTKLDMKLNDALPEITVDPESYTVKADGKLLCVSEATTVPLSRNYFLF

First: O=C1NC(=S)NC(=O)C1=CNc1cc([N+](=O)[O-])ccc1C(=O)O
Second: O=C1NC(=S)NC(=O)C1=CNc1ccc([N+](=O)[O-])c(C(=O)O)c1
The pIC50 of the first is 0.67 log units higher: 5.07 for the first, 4.40 for the second. The first is the more potent here.

First: O=C1NC(=S)NC(=O)C1=CNc1cccc(C(=O)O)c1
Second: O=C1NC(=S)NC(=O)C1=CNc1ccc(C(=O)O)cc1
The pIC50 of the first is 0.39 log units lower: 4.66 for the first, 5.05 for the second. The second is the more potent here.

`O=C1NC(=S)NC(=O)C1=CNc1ccccc1O` and `O=C1NC(=S)NC(=O)C1=CNc1ccccc1S` are within 0.2 log units of each other in pIC50: 4.71 for the first, 4.82 for the second.

Compared with `O=C1NC(=S)NC(=O)C1=CNc1ccc(C(=O)O)c(O)c1`, `O=C1NC(=O)C(=CNc2ccc(C(=O)O)c(O)c2)C(=O)N1` is 0.44 log units lower in pIC50: 4.49 for the first, 4.05 for the second.

Going from `O=C1NC(=S)NC(=O)C1=CNc1ccccc1C(=O)O` to `O=C1NC(=S)NC(=O)C1=CNc1cc(C(=O)O)ccc1Cl`, the pIC50 falls from 4.89 to 4.57 (0.32 log units).

Compared with `O=C1NC(=S)NC(=O)C1=CNc1ccc(I)cc1`, `O=C1NC(=S)NC(=O)C1=CNc1ccc(C(F)(F)F)cc1` is 0.51 log units lower in pIC50: 4.38 for the first, 3.87 for the second.

First: O=C1NC(=S)NC(=O)C1=CNc1cccc(C(F)(F)F)c1
Second: O=C1NC(=S)NC(=O)C1=CNc1ccccc1C(F)(F)F
The pIC50 of the first is 0.42 log units higher: 4.61 for the first, 4.19 for the second.

First: O=C1NC(=O)C(=CNc2ccccc2S)C(=O)N1
Second: O=C1NC(=O)C(=CNc2ccc([N+](=O)[O-])c(C(=O)O)c2)C(=O)N1
The pIC50 of the first is 0.31 log units lower: 4.28 for the first, 4.59 for the second. The second is the more potent here.

`O=C1NC(=S)NC(=O)C1=CNc1cc([N+](=O)[O-])ccc1C(F)(F)F` and `O=C1NC(=S)NC(=O)C1=CNc1cc(C(=O)O)ccc1O` are within 0.2 log units of each other in pIC50: 4.54 for the first, 4.72 for the second.

In the case of `O=C1NC(=S)NC(=O)C1=CNc1cc(Cl)cc(Cl)c1`, the pIC50 was 4.05.
